# Compound activity: PubChem BioAssay, Broad Institute
# GSIS activator – primary screen for activators of insulin secretion dependent on glucose, INS-1E cells, GLuc reporter luminescence; activation, % at 16.6 µM; AID 743287; INS-1E GLuc reporter insulin secretion, 2-3 h; 370,000 tested, 0.61% active;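 active = lowest replicate activation of at least 40%, so every replicate reaches that level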;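 also: 0% = median of neutral control wells and 100% = median of IBMX positive control wells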
# Env fusion inh – inhibitors of HIV Env-mediated cell fusion; 360,000 tested, 1.1% active; inhibition, % at 12.3 µM; HeLa-JRFL Env/CEM21 cell fusion, luciferase;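 active = mean replicate inhibition score of at least 50 and every replicate individually at or above 50; inconclusive = only one of the two criteria met; inactive = mean below 50 and not all replicates reaching 50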;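 also: 0% = plate neutral controls and 100% = maraviroc near 300 nM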
# GSK3B inh – human GSK3beta kinase inhibition; GST-GSK3beta kinase, ADP-Glo luminescence, 60 min; hits give low values; 300,000 tested, 0.038% active; AID 2097; activity score (negative = inhibition), % at 10 µM; P49841;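 active = more than half of replicate wells score below -50%, meaning over 50% inhibition versus plate controls; inconclusive = some replicates but at most half score below -50%; inactive = no replicate scores below -50%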;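 also: 0% = median DMSO wells and -100% = median GW8510 positive control wells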
#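 test system = GST-tagged human GSK3beta kinase, cell-free | reagent = 25 µM ATP with peptide substrate | dosing = one dose of 10 µM per compound | schedule = 60 min reaction, RT | detection = luminescent ADP-Glo measurement of ADP formed | control set = DMSO neutral wells and GW8510 at 20 µM as positive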
# STK33 kinase inh – blocks human STK33 kinase activity; Q9BYT3; purified STK33, MBP phosphorylation, ADP-Glo luminescence; inhibition, % at 10 µM; 320,000 tested, 0.073% active; AID 2661;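 active = inhibition at or above 25%, using the most active replicate where run in duplicate; inactive = inhibition below 25%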
# GSK3A inh – inhibitors of human GSK-3 alpha kinase. 320,000 tested, 0.1% active. inhibition, % at 10 µM. P49840. ADP-Glo luminescence, 60 min;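 active = more than half of replicates show inhibition above 20%; inconclusive = some but at most half of replicates above 20% inhibition; inactive = no replicate shows inhibition above 20%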;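 also: GST-tagged GSK-3 alpha with peptide substrate and 25 µM ATP; 0% = DMSO neutral wells and 100% = GW8510 positive control wells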
# CDK5 inh – CDK5/p35 (human) kinase inhibition | 330,000 tested, 0.01% active | Recombinant CDK5/p35, ADP-Glo luminescence, 60 min | inhibition, % at 10 µM;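 active = highest replicate inhibition of at least 50% and at least 75% of replicates reaching 50%; inconclusive = only one of the two criteria met; inactive = both criteria failed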;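 also: plate controls were DMSO neutral control for no effect and GW8510 at 10 µM for full effect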
# Target sequence (Q00535 whole entry, looked up): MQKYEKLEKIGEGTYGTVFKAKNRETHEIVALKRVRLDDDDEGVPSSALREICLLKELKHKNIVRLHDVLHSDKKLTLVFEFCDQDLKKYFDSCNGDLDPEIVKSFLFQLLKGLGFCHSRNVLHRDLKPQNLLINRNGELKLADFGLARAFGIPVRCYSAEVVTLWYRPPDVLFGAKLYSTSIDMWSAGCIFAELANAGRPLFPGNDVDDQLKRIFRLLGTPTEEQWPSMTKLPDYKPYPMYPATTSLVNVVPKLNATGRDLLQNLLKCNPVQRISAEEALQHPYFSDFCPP
# Target sequence (Q15078 whole entry, looked up): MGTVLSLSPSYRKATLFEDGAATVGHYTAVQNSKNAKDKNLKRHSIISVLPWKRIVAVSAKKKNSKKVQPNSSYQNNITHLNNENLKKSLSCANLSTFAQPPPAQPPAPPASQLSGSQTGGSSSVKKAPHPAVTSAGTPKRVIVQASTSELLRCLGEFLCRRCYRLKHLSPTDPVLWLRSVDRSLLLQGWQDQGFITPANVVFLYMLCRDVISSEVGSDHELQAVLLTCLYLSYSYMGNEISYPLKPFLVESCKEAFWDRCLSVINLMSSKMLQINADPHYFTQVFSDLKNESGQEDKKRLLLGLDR
# The depositor's hits bear a star; u = inconclusive; x = not tested or not shown; [ ] = another dose, or the depositor's remark. The list is not random: actives were taken first. Their share in the collection is about 1.4%.
SMILES,GSIS activator,Env fusion inh,GSK3B inh,STK33 kinase inh,GSK3A inh,CDK5 inh
CC1C(=O)Nc2ccccc2N1C(=O)c1ccc(O)cc1 (configuration not stated),17,14,-4,-2,1,0
C(=Cc1cnc2ccccc2n1)c1ccc2c(c1)OCO2,3,68*,x,x,x,x
CC(C)CCSc1nc2c(c(=O)[nH]c(=O)n2C)n1CCc1ccccc1,x,x,3,1,-1,1
CCOC(=O)c1ccccc1NS(=O)(=O)c1ccc(OCC)cc1,-19,63*,-2,-1,0,-1
C[C@H]1CCCCO[C@H](CN(C)Cc2ccncc2)[C@@H](C)CN([C@@H](C)CO)C(=O)c2cc(NC(=O)CCCN(C)C)ccc2O1,9,-19[16.7 µM],x,x,x,x
Cc1ccc(S(=O)(=O)N(C)C[C@H]2Oc3ccc(NS(=O)(=O)c4cn(C)cn4)cc3CC(=O)N([C@H](C)CO)C[C@@H]2C)cc1,-2,-26[16.7 µM],x,x,x,x
CC1C=NC(S(=O)(=O)N2CC[C@@H]3[C@H](CO)N(C)c4ccc(C#Cc5ccccc5)cc4[C@@H]32)=N1 (some centres not stated),-1,x,x,x,x,x
O=c1c2c([N+](=O)[O-])cc([N+](=O)[O-])cc2sn1Cc1ccccc1,128*,-20,-3,-1,-2,3
O=C(N=C1SC2CS(=O)(=O)CC2N1c1ccc(F)c(Cl)c1)C1CC1 (configuration not stated),42*,0,6,-2,-1,-10
C[C@H](CO)N1C[C@H](C)[C@H](CN(C)Cc2ccncc2)Oc2ccc(NS(C)(=O)=O)cc2CC1=O,8,-8[16.7 µM],x,x,x,x
COc1cc(/C=N/NS(=O)(=O)c2ccc3ccccc3c2)ccc1OCc1ccc(C(=O)O)cc1,-2,50,2,-2,-4,0
O=C(NCCNS(=O)(=O)c1ccc(Cl)cc1)c1cc(OCC(F)(F)F)ccc1OCC(F)(F)F,x,125*,2,-2,1,-2
COCC(=O)N1CC2(C1)CN(C(=O)c1ccccn1)[C@H](CO)c1c2c2ccc(OC)cc2n1C,9,x,x,x,x,x
CCCCC1Cc2[nH]c(=S)[nH]c(=O)c2C(C(C)C)O1 (configuration not stated),42*,-1,x,x,x,x
Cc1ccc(S(=O)(=O)N2C[C@H]3[C@H]4C(=O)N(Cc5ccccc5)C(=O)[C@H]4CC(=O)[C@H]3[C@@H]2c2ccccc2Cl)cc1,-6,60*,x,x,x,x
CO/N=C/c1ccc(N2CCCC2)c([N+](=O)[O-])c1,-8,-81,1,-1,-3,2
Cn1sc2ccccc2c1=O,12,-16,x,x,x,x
CCOc1ccc(C(=O)OCC(=O)Nc2cc(C)on2)cc1OCC,62*,-26,1,-1,x,-1
C[C@@H]1CN([C@H](C)CO)C(=O)c2cc(C#CCc3ccccc3)cnc2O[C@H]1CN(C)C(=O)Cc1cccnc1,-25,x,x,x,x,x
C[C@H]1CCCCO[C@H](CN(C)Cc2ccc(Cl)c(Cl)c2)[C@@H](C)CN([C@@H](C)CO)C(=O)c2cc(NS(C)(=O)=O)ccc2O1,-10,u,x,x,x,x
CCN1C(=O)[C@H]2[C@H]3CN=C(SCC4CC4)N3[C@@](Cc3ccccc3)(C(=O)OC)[C@H]2C1=O,-4,30,x,x,x,14
Cc1nc2c(-c3ccc(F)cc3)c(C)nn2c(C)c1CCC(=O)N1CCC(Cc2ccccc2)CC1,0,55*,1,-1,-2,5
Cc1ccc(-c2nc3c(c(SCC(=O)N4CCCC4)n2)COC(C)(C)C3)cc1,44*,26,x,x,x,x
CCc1ccc(C2CC(=O)N3CN(c4ccccc4)CSC3=C2C#N)cc1 (configuration not stated),-9,-10,-6,-1,-1,2
C[C@H]1CN([C@@H](C)CO)C(=O)c2cc(NS(=O)(=O)c3ccc(F)cc3)ccc2O[C@H]1CN(C)Cc1ccc(C(=O)O)cc1,7,-12[16.7 µM],x,x,x,x
SMILES,GSIS activator,Env fusion inh,GSK3B inh,STK33 kinase inh,GSK3A inh,CDK5 inh
C[C@@H]1CN([C@H](C)CO)S(=O)(=O)c2ccc(-c3ccccc3)cc2O[C@H]1CN(C)C(=O)Cc1ccccc1,-10,-18[16.7 µM],x,x,x,x
CCOC(=O)c1nc(NCc2cccnc2)c2ccccc2n1,46*,-12,0,0,-2,-1
COc1ccc(NC(=O)N(C)C[C@@H]2OCCCC[C@H](C)Oc3ccc(NC(=O)Nc4ccc(F)cc4)cc3C(=O)N([C@H](C)CO)C[C@@H]2C)cc1,8,3[16.7 µM],x,x,x,x
COc1ccc([C@@H]2[C@@H]3C(=O)N(C(C)(C)C)C(=O)[C@@H]3[C@]3(C)C(=O)N(c4ccc(C(F)(F)F)cc4)C(=O)N23)cc1,-15,66*,1,-1,1,0
O=C(OCCOc1cccc(Cl)c1)c1cc(S(=O)(=O)N2CCCCC2)ccc1N1CCOCC1,38,75*,2,1,-1,1
COC(=O)Nc1nnc(Cc2ccccc2)s1,x,-78,-23,26*,0,2
COc1ccc(CC(N)c2csc(NC(=O)Nc3ccccc3Cc3ccccc3)n2)cc1 (configuration not stated),-17,98*,x,x,x,x
CO[C@H]1CN(C)C(=O)c2cc(NS(=O)(=O)c3ccccc3)ccc2OC[C@H](C)N(Cc2nccs2)C[C@@H]1C,-11,x,x,x,x,x
Cc1ccc(S(=O)(=O)N(C)C[C@@H]2Oc3ccc(NC(=O)Nc4ccc(C(F)(F)F)cc4)cc3CC(=O)N([C@H](C)CO)C[C@@H]2C)cc1,-10,76*[16.7 µM],x,x,x,x
[N-]=[N+]=Nc1ccccc1C[C@@]1(C(=O)NCc2ccccc2)N=C(c2ccc(OCCCO)cc2)O[C@@H]1c1ccccc1N=[N+]=[N-],x,59*[16.7 µM],x,x,x,x
C[C@@H]1CN([C@@H](C)CO)S(=O)(=O)c2ccc(Br)cc2O[C@@H]1CN(C)S(=O)(=O)c1ccc(F)cc1,-9,-45,x,x,x,x
C[C@@H]1CN([C@@H](C)CO)C(=O)Cc2cc(NS(=O)(=O)c3ccc(F)cc3)ccc2O[C@H]1CN(C)Cc1ccc(C(F)(F)F)cc1,-9,56*[16.7 µM],x,x,x,x
Oc1ccc(-c2nc3c4c(ncn3n2)-c2ccccc2CC42CCCC2)cc1,190*,x,2,-1,-2,-3
CCOC(=O)c1c(C)[nH]c(/C(C)=N/NC(=O)c2cccnc2)c1C,10,-35,x,x,x,x
COc1ccc2cc3[n+](cc2c1O)CCc1cc2c(cc1-3)OCO2,4,3,x,x,x,x
CNC(=S)N/N=C/C1=CCC2CC1C2(C)C (configuration not stated),-9,x,-3,-1,-1,0
CO[C@@H]1CN(C)C(=O)c2ccc(NC(=O)Nc3cccc(F)c3)cc2OC[C@@H](C)N(C(=O)Nc2cccc(F)c2)C[C@H]1C,-9,74*[16.7 µM],x,x,x,x
O=C(CSCC(=O)Nc1cccc2ccccc12)Nc1cccc2ccccc12,25,71*,-1,1,-2,0
